# According to ChEMBL document CHEMBL3271970, “Radiopharmaceuticals. 16. Halogenated dopamine analogs. Synthesis and radiolabeling of 6-iododopamine and tissue distribution studies in animals” (J Med Chem, 1976):
# How the values were obtained:
# Kidney [1] = assay: Biodistribution in kidney of mouse assessed per organ at 8 to 11 x 10^-8 mol, iv measured after 60 mins; type: ADME, organism-based; conditions: in vivo, 1 h
# Summary of the method: (§1)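 [131I]- or [123I]-6-iododopamine in water or saline, used within 30 min of preparation. Injected iv at 8-11 × 10^-8 mol/mouse. Mice killed by ether overdose at 5-240 min; 3-10 mice per time point. Tissue radioactivity expressed as % dose/organ ± SD.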
# [2] = Biodistribution in adrenal cortex of mongrel dog assessed per organ at 1.29 x 10^-6 mol, iv measured after 2 hrs; type: ADME, organism-based, Canis lupus familiaris; conditions: in vivo
# Summary of the method: (§2)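 Radioiodinated ([123I] or [131I]) 6-iododopamine in water or saline, used within 30 min of preparation. Given iv at 1.29 × 10^-6 mol/dog; one dog per time point, killed at 2 or 24 h. Large organs counted as three samples and averaged; adrenals and thyroid taken intact and counted. Expressed as % dose/organ.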
# Mus musculus [3] = assay: Biodistribution in adrenal gland of mouse assessed per organ at 8 to 11 x 10^-8 mol, iv measured after 120 mins; type: ADME, organism-based; conditions: in vivo, 2 h; summary of the method: as §1
# Mus musculus [4] = assay: Biodistribution in thyroid gland of mouse assessed per organ at 8 to 11 x 10^-8 mol, iv measured after 15 mins; type: ADME, organism-based; conditions: in vivo, 0.25 h
# Summary of the method: (§3)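 Tracer labelled with either 123I or 131I, in water or saline, used within 30 min of preparation. Mice dosed iv at 8-11 × 10^-8 mol/mouse and killed by ether overdose. Organs counted as % dose/organ ± SD, n = 3-10 mice per time point.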
# [5] = Biodistribution in adrenal medulla of mongrel dog assessed per organ at 1.29 x 10^-6 mol, iv measured after 2 hrs; type: ADME, organism-based, Canis lupus familiaris; conditions: in vivo; summary of the method: as §2
# Mus musculus [6] = assay: Biodistribution in adrenal gland of mouse assessed per organ at 8 to 11 x 10^-8 mol, iv measured after 15 mins; type: ADME, organism-based; conditions: in vivo, 0.25 h; summary of the method: as §1
# [7] = Biodistribution in kidney of mongrel dog assessed per organ at 1.29 x 10^-6 mol, iv measured after 24 hrs; type: ADME, organism-based, Canis lupus familiaris; conditions: in vivo; summary of the method: as §2
# Mus musculus [8] = assay: Biodistribution in adrenal gland of mouse assessed per organ at 8 to 11 x 10^-8 mol, iv measured after 60 mins; type: ADME, organism-based; conditions: in vivo, 1 h; summary of the method: as §1
# Kidney [9] = assay: Biodistribution in kidney of mouse assessed per organ at 8 to 11 x 10^-8 mol, iv measured after 15 mins; type: ADME, organism-based; conditions: in vivo, 0.25 h; summary of the method: as §1
# [10] = Biodistribution in kidney of mongrel dog assessed per organ at 1.29 x 10^-6 mol, iv measured after 2 hrs; type: ADME, organism-based, Canis lupus familiaris; conditions: in vivo; summary of the method: as §2
# Liver [11] = assay: Biodistribution in liver of mouse assessed per organ at 8 to 11 x 10^-8 mol, iv measured after 240 mins; type: ADME, organism-based; conditions: in vivo, 4 h; summary of the method: as §1
# Liver [12] = assay: Biodistribution in liver of mongrel dog assessed per organ at 1.29 x 10^-6 mol, iv measured after 24 hrs; type: ADME, organism-based, Canis lupus familiaris; conditions: in vivo; summary of the method: as §2
# Liver [13] = assay: Biodistribution in liver of mouse assessed per organ at 8 to 11 x 10^-8 mol, iv measured after 60 mins; type: ADME, organism-based; conditions: in vivo, 1 h; summary of the method: as §1
# Kidney [14] = assay: Biodistribution in kidney of mouse assessed per organ at 8 to 11 x 10^-8 mol, iv measured after 240 mins; type: ADME, organism-based; conditions: in vivo, 4 h; summary of the method: as §1
# Kidney [15] = assay: Biodistribution in kidney of mouse assessed per organ at 8 to 11 x 10^-8 mol, iv measured after 30 mins; type: ADME, organism-based; conditions: in vivo, 0.5 h; summary of the method: as §1
# Kidney [16] = assay: Biodistribution in kidney of mouse assessed per organ at 8 to 11 x 10^-8 mol, iv measured after 120 mins; type: ADME, organism-based; conditions: in vivo, 2 h; summary of the method: as §1
# Mus musculus [17] = assay: Biodistribution in thyroid gland of mouse assessed per organ at 8 to 11 x 10^-8 mol, iv measured after 120 mins; type: ADME, organism-based; conditions: in vivo, 2 h; summary of the method: as §3
# Mus musculus [18] = assay: Biodistribution in adrenal gland of mouse assessed per organ at 8 to 11 x 10^-8 mol, iv measured after 240 mins; type: ADME, organism-based; conditions: in vivo, 4 h; summary of the method: as §1
# [19] = Biodistribution in thyroid gland of mongrel dog assessed per organ at 1.29 x 10^-6 mol, iv measured after 24 hrs; type: ADME, organism-based, Canis lupus familiaris; conditions: in vivo
# Summary of the method: (§4)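 Radioiodine-labelled tracer given at 1.29 × 10^-6 mol/dog. One dog per time point, killed at 2 or 24 h. Thyroids and other small organs were taken intact and counted. Large organs were sampled three times and averaged. Result given as % dose/organ.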
# Mus musculus [20] = assay: Biodistribution in adrenal gland of mouse assessed per organ at 8 to 11 x 10^-8 mol, iv measured after 5 mins; type: ADME, organism-based; conditions: in vivo; summary of the method: as §1
# Mus musculus [21] = assay: Biodistribution in thyroid gland of mouse assessed per organ at 8 to 11 x 10^-8 mol, iv measured after 30 mins; type: ADME, organism-based; conditions: in vivo, 0.5 h; summary of the method: as §3
# [22] = Biodistribution in thyroid gland of mongrel dog assessed per organ at 1.29 x 10^-6 mol, iv measured after 2 hrs; type: ADME, organism-based, Canis lupus familiaris; conditions: in vivo; summary of the method: as §4
# Liver [23] = assay: Biodistribution in liver of mouse assessed per organ at 8 to 11 x 10^-8 mol, iv measured after 5 mins; type: ADME, organism-based; conditions: in vivo; summary of the method: as §1
# Kidney [24] = assay: Biodistribution in kidney of mouse assessed per organ at 8 to 11 x 10^-8 mol, iv measured after 5 mins; type: ADME, organism-based; conditions: in vivo; summary of the method: as §1
# Mus musculus [25] = assay: Biodistribution in adrenal gland of mouse assessed per organ at 8 to 11 x 10^-8 mol, iv measured after 30 mins; type: ADME, organism-based; conditions: in vivo, 0.5 h; summary of the method: as §1
# Liver [26] = assay: Biodistribution in liver of mouse assessed per organ at 8 to 11 x 10^-8 mol, iv measured after 30 mins; type: ADME, organism-based; conditions: in vivo, 0.5 h; summary of the method: as §1
# Liver [27] = assay: Biodistribution in liver of mouse assessed per organ at 8 to 11 x 10^-8 mol, iv measured after 120 mins; type: ADME, organism-based; conditions: in vivo, 2 h; summary of the method: as §1
# [28] = Biodistribution in adrenal cortex of mongrel dog assessed per organ at 1.29 x 10^-6 mol, iv measured after 24 hrs; type: ADME, organism-based, Canis lupus familiaris; conditions: in vivo; summary of the method: as §2
# Mus musculus [29] = assay: Biodistribution in thyroid gland of mouse assessed per organ at 8 to 11 x 10^-8 mol, iv measured after 240 mins; type: ADME, organism-based; conditions: in vivo, 4 h; summary of the method: as §3
# Liver [30] = assay: Biodistribution in liver of mongrel dog assessed per organ at 1.29 x 10^-6 mol, iv measured after 2 hrs; type: ADME, organism-based, Canis lupus familiaris; conditions: in vivo; summary of the method: as §2
# Mus musculus [31] = assay: Biodistribution in thyroid gland of mouse assessed per organ at 8 to 11 x 10^-8 mol, iv measured after 60 mins; type: ADME, organism-based; conditions: in vivo, 1 h; summary of the method: as §3
# Mus musculus [32] = assay: Biodistribution in thyroid gland of mouse assessed per organ at 8 to 11 x 10^-8 mol, iv measured after 5 mins; type: ADME, organism-based; conditions: in vivo; summary of the method: as §3
# [33] = Biodistribution in adrenal medulla of mongrel dog assessed per organ at 1.29 x 10^-6 mol, iv measured after 24 hrs; type: ADME, organism-based, Canis lupus familiaris; conditions: in vivo; summary of the method: as §2
# Liver [34] = assay: Biodistribution in liver of mouse assessed per organ at 8 to 11 x 10^-8 mol, iv measured after 15 mins; type: ADME, organism-based; conditions: in vivo, 0.25 h; summary of the method: as §1
compound,measurement,setting,value
Br.NCCc1cc(O)c(O)cc1[123I],Drug uptake,Kidney [1],1 %ID
same,Drug uptake,[2],0.0092 %ID
same,Drug uptake,Mus musculus [3],0.02 %ID
same,Drug uptake,Mus musculus [4],0.067 %ID
same,Drug uptake,[5],0.0062 %ID
same,Drug uptake,Mus musculus [6],0.015 %ID
same,Drug uptake,[7],0.075 %ID
same,Drug uptake,Mus musculus [8],0.0087 %ID
same,Drug uptake,Kidney [9],3.44 %ID
same,Drug uptake,[10],0.77 %ID
same,Drug uptake,Liver [11],0.94 %ID
same,Drug uptake,Liver [12],0.48 %ID
same,Drug uptake,Liver [13],1.04 %ID
same,Drug uptake,Kidney [14],0.79 %ID
same,Drug uptake,Kidney [15],1.69 %ID
same,Drug uptake,Kidney [16],0.78 %ID
same,Drug uptake,Mus musculus [17],0.176 %ID
same,Drug uptake,Mus musculus [18],0.012 %ID
same,Drug uptake,[19],0.48 %ID
same,Drug uptake,Mus musculus [20],0.03 %ID
same,Drug uptake,Mus musculus [21],0.084 %ID
same,Drug uptake,[22],0.026 %ID
same,Drug uptake,Liver [23],7.1 %ID
same,Drug uptake,Kidney [24],8.03 %ID
same,Drug uptake,Mus musculus [25],0.014 %ID
same,Drug uptake,Liver [26],2.4 %ID
same,Drug uptake,Liver [27],0.84 %ID
same,Drug uptake,[28],0.0104 %ID
same,Drug uptake,Mus musculus [29],0.158 %ID
same,Drug uptake,Liver [30],2.24 %ID
same,Drug uptake,Mus musculus [31],0.066 %ID
same,Drug uptake,Mus musculus [32],0.094 %ID
same,Drug uptake,[33],0.0021 %ID
same,Drug uptake,Liver [34],3.64 %ID
